ChEMBL document CHEMBL1151851, “Antioxidant Lignans from the Fruits of Broussonetia papyrifera” (J Nat Prod, 2009)
pIC50: −log10 of the molar value. Activity calls are given as the source filed them. The rule behind the calls is not given here.

Assays:
PC-12 = test: Antioxidant activity against H2O2-induced impairment in rat PC12 cells at 0.16 to 100 uM after 3 hrs by MTT assay; assay type: functional, cell-based
Method in brief: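 PC12 cells in RPMI 1640 with 5% fetal calf serum, 10% horse serum, penicillin/streptomycin and 20 mM L-glutamine. Seeded at 1 × 10^6/mL, 24 h at 37 °C, 5% CO2. Then exposed to H2O2 (200 µM final) together with compound (0.16–100 µM final) for 3 h. PBS rinse, MTT 0.4 mg/mL for 4 h at 37 °C, DMSO solubilization, OD 570 nm. Viability %, n = 6, mean ± SD.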

[1] = tested on: Radical scavenging activity; test: Antioxidant activity assessed as DPPH radical scavenging activity after 30 mins by spectrophotometry; assay type: functional

Row | pIC50 [1] | Structure (SMILES) | Activity (PC-12)
1 | 3.56 | COc1cc(CCCO)ccc1O[C@H](CO)[C@@H](O)c1ccc(O)cc1 (relative stereo) [CHUSHIZISINS D] | 
2 | 3.81 | COc1cc(/C=C/CO)ccc1O[C@H](CO)[C@@H](O)c1ccc(O)cc1 (relative stereo) [CHUSHIZISINS B] | 
3 | 3.55 | COC(c1ccc(O)cc1)[C@H]1CO[C@@H](c2ccc(O)cc2)[C@@H]1CO (relative stereo) [CHUSHIZISIN G] | 
4 | 4.22 | COc1cc([C@H](O)[C@@H](CO)Oc2ccc(/C=C/CO)cc2OC)ccc1O (relative stereo) | Active
5 | 3.63 | COc1cc(/C=C/CO)ccc1O[C@H](CO)[C@H](O)c1ccc(O)cc1 (relative stereo) [CHUSHIZISINS A] | Active

The remaining lines, values behind:

Row | Structure (SMILES) | pIC50 [1] | Activity (PC-12)
6 | COc1cc(C(=O)CCO)cc2c1O[C@H](c1ccc(O)cc1)[C@H]2CO (relative stereo) |  | Active
7 | COc1cc(C(=O)[C@@H]2CO[C@H](c3ccc(O)cc3)[C@H]2CO)ccc1O[C@H](CO)[C@@H](O)c1ccc(O)cc1 (relative stereo) |  | Active
8 | COc1cc([C@H]2OC[C@H]3[C@@H]2CO[C@@H]3c2ccc(O)cc2)cc2c1O[C@H](c1ccc(O)cc1)[C@H]2CO (relative stereo) |  | Active
9 | COc1cc(CCCO)cc2c1O[C@H](c1ccc(O)cc1)[C@H]2CO |  | Active
